# Compounds with a hit are over-represented: about 1.9% of the library has one in this group of screens.
# NTR1 ag: activates human neurotensin receptor 1; P30989; NTR1-U2OS beta-arrestin-GFP spot imaging, agonist mode; activation, % at 20 µM; 0.17% of 330,000 active;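 active means activation at or above 40% of the spot to cytoplasm intensity ratio, with at least 20 cells analyzed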;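 further: 0% = DMSO without peptide and 100% = 100 nM NTR1 peptide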
# TLR4 MyD88 comp: TLR4-MyD88 interaction inhibition in cells; O00206+Q99836; HeLa CL3-4 TLR4/MyD88 BLA complementation, FRET ratio; inhibition, % at 8.4 µM; 0.18% of 200,000 active; in the data active means inhibition above about 25%;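 further: 0% = vehicle and 100% = reference inhibitor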
# MC4R antagonist: antagonists of human melanocortin 4 receptor (MC4R); 0.48% of 360,000 active; AID 540295; MC4R-expressing cells, MTII-stimulated cAMP, LANCE TR-FRET; inhibition, % at 6.5 µM;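 active means inhibition above its plate's cutoff, the mean of tested wells on that plate plus 3 SD, cut at about 29% in these data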;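 further: 0% = Melanotan II alone and 100% = Melanotan II plus saturating MCL0020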
#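 Material: U2OS-MC4R stable cell line | Reagent: Melanotan II challenge after compound preincubation | Doses: One concentration, 6.5 µM nominal | Incubation: 30-min compound preincubation, 1-h Melanotan II challenge, 1-h detection, room temperature | Signal: TR-FRET cAMP assay | Replicates: One well per compound, no replicates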
# MC4R ag barr: activates human MC4R beta-arrestin recruitment. U2OS MC4R beta-arrestin complementation, luminescence; percent of melanotan II response, DMSO zero. AID 540308. 0.98% of 360,000 active. activation, % at 8.9 µM. P32245;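 active means activation above a per-plate cutoff, the mean activation of sample wells on that plate plus 3 SD, cut at about 8% in these data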
# TLR9-MyD88 inh: TLR9-MyD88 interaction inhibition; 0.21% of 340,000 active; CHO BLA complementation TLR9-MyD88, CCF4 FRET ratio; inhibition, % at 4.98 µM; Q9NR96+Q99836;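 active means inhibition above the mean over all tested compounds plus 3 SD, cut at about 21% in these data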;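 further: 0% = DMSO only wells and 100% = clavulanate BLA inhibitor control wells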
# NOD2 RIPK2 PPI: blocks binding of human NOD2 to RIPK2; inhibition, % at 4.98 µM; CHO BLA complementation NOD2-RIPK2, CCF4 ratio; 0.38% of 360,000 active; in the data active means inhibition above about 21%;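 further: 0% = vehicle only and 100% = reference blocker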
# Target sequence (O43353 whole entry, looked up): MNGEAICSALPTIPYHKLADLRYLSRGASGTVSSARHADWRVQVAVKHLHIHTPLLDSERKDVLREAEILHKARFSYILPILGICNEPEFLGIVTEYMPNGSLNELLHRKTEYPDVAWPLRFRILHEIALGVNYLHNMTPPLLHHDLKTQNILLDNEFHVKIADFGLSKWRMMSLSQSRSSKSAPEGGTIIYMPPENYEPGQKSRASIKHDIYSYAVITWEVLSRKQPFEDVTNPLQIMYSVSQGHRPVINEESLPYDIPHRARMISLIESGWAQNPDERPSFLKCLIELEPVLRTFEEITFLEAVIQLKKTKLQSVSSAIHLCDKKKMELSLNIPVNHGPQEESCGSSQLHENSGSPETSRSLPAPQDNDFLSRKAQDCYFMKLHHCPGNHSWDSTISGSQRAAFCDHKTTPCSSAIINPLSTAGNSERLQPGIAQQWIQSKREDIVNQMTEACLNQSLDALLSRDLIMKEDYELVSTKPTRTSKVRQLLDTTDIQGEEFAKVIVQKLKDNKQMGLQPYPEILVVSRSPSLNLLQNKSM
# MC4R barr conf: human MC4R beta-arrestin agonism confirmation; U2OS MC4R beta-arrestin recruitment, luminescence; scaled DMSO 0%, Melanotan II 100%; activation, % at 8.9 µM; shares compounds with MC4R ag barr; 31% of 2,400 active;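 active means mean activation across replicates above the hit cutoff set in the earlier primary screen, cut at about 8% in these data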
# MOR-DOR barr ag: counter-screen for MC4R agonists: agonists of mu-delta opioid heterodimer | shares compounds with MC4R ag barr | U2OS PathHunter beta-arrestin, beta-gal luminescence; percent of deltorphin B response, DMSO zero | activation, % at 9.2 µM | 5.8% of 2,400 active | AID 602194;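 active means mean activation across replicates exceeds the hit threshold derived in the earlier primary screen, cut at about 18% in these data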;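 further: 100% = deltorphin B at 0.9 µM final and 0% = DMSO alone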
# The depositor's hits bear a star; nt = no result given.
SMILES,NTR1 ag,TLR4 MyD88 comp,MC4R antagonist,MC4R ag barr,TLR9-MyD88 inh,NOD2 RIPK2 PPI,MC4R barr conf,MOR-DOR barr ag
CCOC(=O)c1nn(-c2ccc(C)cc2)cc1C(=O)c1ccccc1,0.4,-6.7,2.5,-0.5,-8.3,0.6,nt,nt
COCC(=O)N1CCN(c2nc3ccccc3o2)CC1,0.4,-2.6,-3.8,-1.4,-4.2,-6.7,nt,nt
CCC1=C(CC2NCCc3ccccc32)CC2c3cc(OC)c(OC)cc3CCN2C1 (stereo not drawn),nt,nt,-2.1,-1.0,1.9,15.9,nt,nt
Cc1ccc(Sc2ccc(NC(=O)CCl)cc2)cc1C,6.1,12.3,13.9,19.2*,-4.2,-0.2,17.3*,6.1
COc1ccc(/C=N/NC(=O)c2nc(Cl)c(Cl)c(N)c2Cl)cc1COc1ccccc1F,3.6,-2.4,-6.2,7.7,-2.9,-3.5,nt,nt
CC(=O)c1nn(-c2ccccc2)cc1C(=O)c1cccc(Br)c1,-1.5,-8.7,-0.1,9.8*,4.6,-10.7,11.8*,5.0
O=S(=O)(c1ccc(=S)[nH]c1)N1CCN(Cc2ccccc2)CC1,1.1,nt,10.8,-0.3,-15.9,-8.0,nt,nt
CC1CCC(NC(=O)c2ccc(COc3ccccc3)o2)CC1 (stereo not drawn),-0.7,nt,19.2,5.7,-0.7,17.9,nt,nt
CCOC(=O)c1c(C)n(-c2ccc(C)cc2)c2ccc(OCC(O)CNCC3CCCO3)cc12 (stereo not drawn),18.4,-11.7,4.5,12.5*,-2.2,5.3,16.5*,10.0
CCOc1ccccc1NC(=O)CNC(=O)c1nn(-c2ccc(OC)c(OC)c2)c(=O)c2ccccc12,1.4,nt,5.6,-2.5,-8.5,-16.0,nt,nt
COc1ccc(-c2cc(NC=O)c3ncc(-c4cccc(C(F)(F)F)c4)n3c2)c(OC)c1,nt,nt,-26.7,20.4*,nt,-6.3,12.9*,0.9
COc1ccc(C)cc1S(=O)(=O)Nc1ccc(F)cc1,-0.2,-5.2,4.8,-3.0,2.6,3.5,nt,nt
CCCCNS(=O)(=O)c1ccc(NS(=O)(=O)c2c(C)cc(C)cc2C)cc1,10.4,9.3,1.2,11.6*,2.5,-1.4,6.8,3.6
COC(=O)c1ccc(CSc2nnc(NC(=O)c3cc4c(s3)CCCC4)s2)cc1,-0.4,-14.4,6.9,18.3*,1.2,-9.7,-0.3,1.9
Fc1ccc(NC(=S)SCc2ccc3c(c2)OCO3)cc1F,nt,nt,-11.8,1.8,-2.1,-6.0,nt,nt
O=C(Nc1ccc(C(O)c2ccccc2)cc1)[C@H]1C[C@H](O)[C@@H](CO)O1 (stereo partly drawn),nt,nt,-0.1,-0.9,nt,-4.6,nt,nt
O=C1CN(C(=O)COc2ccc(Cl)c(Cl)c2)c2ccccc2N1,0.0,nt,16.5,3.5,-6.8,5.2,nt,nt
NC(=O)c1ccc(NC(=O)COC(=O)CCC2CCCCC2)cc1,2.0,nt,6.6,1.4,-7.4,-3.9,nt,nt
Cc1[nH]c2ccc(-c3nnc(SCC(=O)c4ccccc4F)o3)cc2c1C,7.2,8.6,15.8,10.4*,-12.9,-5.8,0.7,4.4
Cc1ccc(NC(=O)C(C)c2ccc(-c3ccccc3)c(F)c2)c(C)c1 (stereo not drawn),6.2,-0.9,10.8,9.6*,5.2,-5.7,1.7,4.9
COc1cc2nc(SCC(N)=O)n(CCC3=CCCCC3)c(=O)c2cc1OC,6.8,-7.7,6.5,12.1*,-9.9,-7.5,8.4*,5.9
Cc1ccc(N2CC(C(=O)OCC(=O)c3ccc([N+](=O)[O-])cc3)CC2=O)cc1 (stereo not drawn),-0.3,nt,2.1,0.9,-7.1,-5.7,nt,nt
CCOC(=O)c1c(NC(=S)Nc2ccc(F)cc2)sc2c1CCC2,12.9,7.3,4.4,11.2*,-13.3,-1.0,8.5*,4.2
CCCCCCCCCCn1c2c(c(=N)c3c1CCC3)CCC2,42.1*,9.9,-10.3,17.4*,-12.1,16.9,10.9*,19.3*
COc1cc2c(cc1OC)CN(S(=O)(=O)/C=C/c1ccccc1)CC2,-0.6,nt,4.2,-1.4,6.0,-5.0,nt,nt

# Screening results (PubChem)
